Data reported in paper PMC2828537 (Pflugers Archiv : European journal of physiology, 2009).

Tests used:
Format in all cases: cell-based
[1] = target: T1, human TRPA1 endogenously expressed in WI-38 fibroblasts (Homo sapiens, UniProt O75762); assay: Fluo4 [Ca2+]i assay in WI-38 fibroblasts
[2] = target: rat TRPA1 (Rattus norvegicus, UniProt Q6RI86); assay: Two-electrode voltage clamp of Xenopus oocytes expressing rat TRPA1; conditions: for response to FFA and AITC together, % of that evoked by FFA alone: 30 µM FFA + 3 µM AITC; for current stimulated by FFA and CA together, % of that evoked by FFA: 30 µM FFA + 3 µM CA; for current with FFA at 14°C, % of that evoked by the same concentration at 22°C / increase of FFA-activated current by raising bath Ca2+ to 10 mM / decrease of FFA-activated current amplitude in BAPTA-injected oocytes: 30 µM FFA; for decrease of FFA-activated current amplitude in BAPTA-injected oocytes / EC50: nominally Ca2+-free bath; for decrease of FFA-activated current amplitude in BAPTA-injected oocytes: BAPTA ~2.5 mM
rat TRPA1, sequence (Q6RI86 whole entry): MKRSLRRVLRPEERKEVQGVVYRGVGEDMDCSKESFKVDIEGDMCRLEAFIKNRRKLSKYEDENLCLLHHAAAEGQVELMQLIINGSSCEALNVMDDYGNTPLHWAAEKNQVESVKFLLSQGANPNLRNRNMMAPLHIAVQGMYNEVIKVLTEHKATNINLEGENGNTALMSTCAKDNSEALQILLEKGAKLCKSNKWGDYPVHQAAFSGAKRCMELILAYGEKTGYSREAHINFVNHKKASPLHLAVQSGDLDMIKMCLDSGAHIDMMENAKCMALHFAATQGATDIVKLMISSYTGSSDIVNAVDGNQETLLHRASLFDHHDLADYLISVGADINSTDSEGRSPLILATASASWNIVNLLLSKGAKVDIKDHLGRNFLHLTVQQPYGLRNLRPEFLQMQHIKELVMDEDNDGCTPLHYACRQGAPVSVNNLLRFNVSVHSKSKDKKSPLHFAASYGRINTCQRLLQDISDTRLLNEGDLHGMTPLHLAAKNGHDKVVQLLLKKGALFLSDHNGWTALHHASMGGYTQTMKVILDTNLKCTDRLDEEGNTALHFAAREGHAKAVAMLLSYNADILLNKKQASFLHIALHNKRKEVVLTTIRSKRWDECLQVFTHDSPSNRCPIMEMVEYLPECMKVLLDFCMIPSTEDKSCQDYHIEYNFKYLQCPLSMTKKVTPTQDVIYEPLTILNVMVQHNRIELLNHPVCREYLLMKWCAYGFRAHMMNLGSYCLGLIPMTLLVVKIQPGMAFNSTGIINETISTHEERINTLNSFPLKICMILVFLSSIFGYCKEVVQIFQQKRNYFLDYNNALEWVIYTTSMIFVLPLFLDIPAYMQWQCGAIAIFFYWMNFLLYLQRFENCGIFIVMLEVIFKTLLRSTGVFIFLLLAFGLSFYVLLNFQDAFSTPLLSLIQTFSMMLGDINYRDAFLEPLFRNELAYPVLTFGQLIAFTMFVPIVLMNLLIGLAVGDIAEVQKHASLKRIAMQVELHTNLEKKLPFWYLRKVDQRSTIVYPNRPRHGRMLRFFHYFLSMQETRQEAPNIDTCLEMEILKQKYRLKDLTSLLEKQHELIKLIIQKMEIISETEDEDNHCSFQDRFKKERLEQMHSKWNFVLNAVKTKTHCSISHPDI

[3] = target: murine TRPM8 (Mus musculus, UniProt Q8R4D5); assay: Fluo4 [Ca2+]i assay in stable HEK293 TRPM8 cell line
murine TRPM8, sequence (Q8R4D5 whole entry): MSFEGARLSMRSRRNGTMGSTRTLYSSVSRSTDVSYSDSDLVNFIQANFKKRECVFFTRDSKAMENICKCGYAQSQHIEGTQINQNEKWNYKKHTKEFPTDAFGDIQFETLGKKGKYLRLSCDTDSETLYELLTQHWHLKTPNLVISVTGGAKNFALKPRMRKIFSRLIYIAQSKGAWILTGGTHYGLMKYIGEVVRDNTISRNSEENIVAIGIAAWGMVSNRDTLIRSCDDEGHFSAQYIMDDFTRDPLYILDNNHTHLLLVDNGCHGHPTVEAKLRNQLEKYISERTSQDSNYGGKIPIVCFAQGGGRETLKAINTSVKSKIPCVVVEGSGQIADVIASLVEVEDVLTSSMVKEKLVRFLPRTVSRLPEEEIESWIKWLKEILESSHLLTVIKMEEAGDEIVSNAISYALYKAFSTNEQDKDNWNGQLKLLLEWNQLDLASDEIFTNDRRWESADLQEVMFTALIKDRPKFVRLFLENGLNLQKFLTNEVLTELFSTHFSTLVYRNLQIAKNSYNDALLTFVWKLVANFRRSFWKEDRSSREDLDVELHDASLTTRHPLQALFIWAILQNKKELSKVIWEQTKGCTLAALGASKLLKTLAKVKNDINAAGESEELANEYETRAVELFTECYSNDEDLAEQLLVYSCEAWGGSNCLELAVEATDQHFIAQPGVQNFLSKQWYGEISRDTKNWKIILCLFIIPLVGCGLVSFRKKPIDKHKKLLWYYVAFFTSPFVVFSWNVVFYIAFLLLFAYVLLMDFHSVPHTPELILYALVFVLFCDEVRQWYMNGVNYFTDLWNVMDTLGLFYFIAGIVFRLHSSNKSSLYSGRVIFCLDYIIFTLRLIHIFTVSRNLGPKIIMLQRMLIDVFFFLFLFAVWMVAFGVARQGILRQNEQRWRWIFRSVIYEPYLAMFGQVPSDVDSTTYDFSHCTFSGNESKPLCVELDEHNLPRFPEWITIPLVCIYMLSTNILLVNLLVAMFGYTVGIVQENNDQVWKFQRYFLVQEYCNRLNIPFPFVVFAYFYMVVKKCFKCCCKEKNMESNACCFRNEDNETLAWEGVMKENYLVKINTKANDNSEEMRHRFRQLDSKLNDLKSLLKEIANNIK
Procedure, shortened: (§1)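 Stable HEK293 lines expressing murine TRPV3 (clonal) or TRPM8 (polyclonal), selected with 400 µg/ml G418. Seeded at ~100,000 cells/well on polyornithine-treated wells and grown 14–18 hrs. Loaded with 2 µM Fluo4-AM plus 0.05% Pluronic F-127 in ECS (pH 7.4) for 60 min at 37°C, with 2 mM probenecid throughout. Test compound and channel agonist added robotically. Fluorescence read at ex 494/em 525 nm, 0.67 Hz, 20–25°C. Maximal fluorescence change reported, n = 3.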

[4] = target: T2, murine TRPV1 (Mus musculus, UniProt Q704Y3); assay: Fura2 Ca2+ imaging of HEK293 cells transiently expressing TRPV1
T2 sequence (Q704Y3 whole entry, the tested form may be a part): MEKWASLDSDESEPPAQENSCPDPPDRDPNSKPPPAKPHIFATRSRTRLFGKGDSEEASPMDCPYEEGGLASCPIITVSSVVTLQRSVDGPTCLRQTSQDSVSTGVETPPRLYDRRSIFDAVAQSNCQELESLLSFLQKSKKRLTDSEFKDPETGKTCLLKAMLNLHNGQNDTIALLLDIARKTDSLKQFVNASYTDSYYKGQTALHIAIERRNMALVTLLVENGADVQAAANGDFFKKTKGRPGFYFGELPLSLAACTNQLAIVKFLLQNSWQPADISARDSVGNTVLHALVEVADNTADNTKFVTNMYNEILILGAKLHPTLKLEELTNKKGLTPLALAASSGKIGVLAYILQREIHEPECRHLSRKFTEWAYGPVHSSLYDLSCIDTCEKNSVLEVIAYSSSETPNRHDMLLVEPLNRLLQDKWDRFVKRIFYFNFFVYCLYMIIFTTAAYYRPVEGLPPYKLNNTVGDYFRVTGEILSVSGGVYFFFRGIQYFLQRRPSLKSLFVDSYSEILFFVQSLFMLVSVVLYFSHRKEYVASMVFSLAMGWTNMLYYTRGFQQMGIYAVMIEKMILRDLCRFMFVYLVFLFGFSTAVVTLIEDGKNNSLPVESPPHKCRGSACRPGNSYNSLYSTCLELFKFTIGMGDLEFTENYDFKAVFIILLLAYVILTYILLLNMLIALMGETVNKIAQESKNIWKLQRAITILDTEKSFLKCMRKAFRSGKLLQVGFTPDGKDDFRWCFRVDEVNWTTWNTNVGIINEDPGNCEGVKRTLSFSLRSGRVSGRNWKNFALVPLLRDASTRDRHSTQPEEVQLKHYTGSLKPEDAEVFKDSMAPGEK
Procedure, shortened: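 Murine TRPV1 (pIRES2EGFP) was transiently expressed in HEK293 cells, which were seeded on polyornithine coverslips one day after transfection. After 16 hrs, cells were loaded with 2 µM Fura2-AM plus 0.05% Pluronic F-127 (60 min, 37°C). Transfected cells were identified by GFP (470 nm). Imaging used 340/380 nm excitation and 510 nm emission at 22°C. Capsaicin and test compound were perfused at final concentration. Maximal Fura2 ratio change reported, n = 3.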

[5] = target: T3, murine TRPV3 (Mus musculus, UniProt Q8K424); assay: Fluo4 [Ca2+]i assay in stable HEK293 TRPV3 cell line
T3 sequence (Q8K424 1-791): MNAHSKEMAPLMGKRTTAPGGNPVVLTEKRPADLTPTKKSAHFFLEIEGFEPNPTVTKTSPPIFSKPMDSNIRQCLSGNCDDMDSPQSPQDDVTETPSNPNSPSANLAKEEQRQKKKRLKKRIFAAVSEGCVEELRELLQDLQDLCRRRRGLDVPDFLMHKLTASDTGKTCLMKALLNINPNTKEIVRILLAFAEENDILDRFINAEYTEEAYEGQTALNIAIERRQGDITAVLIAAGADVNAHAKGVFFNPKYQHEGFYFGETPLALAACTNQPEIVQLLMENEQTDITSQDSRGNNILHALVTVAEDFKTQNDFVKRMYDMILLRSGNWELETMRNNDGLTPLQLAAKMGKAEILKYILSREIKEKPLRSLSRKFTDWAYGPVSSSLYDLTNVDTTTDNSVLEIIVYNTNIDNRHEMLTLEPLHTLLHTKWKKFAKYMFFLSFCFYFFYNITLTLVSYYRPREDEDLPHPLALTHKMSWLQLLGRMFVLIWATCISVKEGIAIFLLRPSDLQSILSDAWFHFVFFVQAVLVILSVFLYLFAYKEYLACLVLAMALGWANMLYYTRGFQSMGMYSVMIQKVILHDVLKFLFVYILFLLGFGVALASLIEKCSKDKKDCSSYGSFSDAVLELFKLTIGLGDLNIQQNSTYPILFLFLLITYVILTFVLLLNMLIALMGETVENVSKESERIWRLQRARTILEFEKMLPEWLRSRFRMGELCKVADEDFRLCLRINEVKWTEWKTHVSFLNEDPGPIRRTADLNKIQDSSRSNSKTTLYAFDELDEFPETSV
Procedure, shortened: as §1

[6] = system: HEK293 cells; assay: Fluo4 [Ca2+]i assay in parental HEK293 cells; conditions: 300 µM
Procedure, shortened: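 Wild-type HEK293 cells in DMEM (4.5 mg/ml glucose, 10% heat-inactivated FBS, penicillin/streptomycin), plated on polyornithine-treated wells for 14–18 hrs. Loaded with Fluo4-AM (2 µM, 60 min, 37°C) in ECS with 2 mM probenecid, then washed. Test compound was given robotically at 300 µM final. Fluorescence was read on a plate reader at ex 494/em 525 nm, 0.67 Hz, 20–25°C.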

[7] = target: human TRPA1 (Homo sapiens, UniProt O75762); assay: Fluo4 [Ca2+]i assay in HEK-A1 cells
human TRPA1, sequence (O75762 whole entry): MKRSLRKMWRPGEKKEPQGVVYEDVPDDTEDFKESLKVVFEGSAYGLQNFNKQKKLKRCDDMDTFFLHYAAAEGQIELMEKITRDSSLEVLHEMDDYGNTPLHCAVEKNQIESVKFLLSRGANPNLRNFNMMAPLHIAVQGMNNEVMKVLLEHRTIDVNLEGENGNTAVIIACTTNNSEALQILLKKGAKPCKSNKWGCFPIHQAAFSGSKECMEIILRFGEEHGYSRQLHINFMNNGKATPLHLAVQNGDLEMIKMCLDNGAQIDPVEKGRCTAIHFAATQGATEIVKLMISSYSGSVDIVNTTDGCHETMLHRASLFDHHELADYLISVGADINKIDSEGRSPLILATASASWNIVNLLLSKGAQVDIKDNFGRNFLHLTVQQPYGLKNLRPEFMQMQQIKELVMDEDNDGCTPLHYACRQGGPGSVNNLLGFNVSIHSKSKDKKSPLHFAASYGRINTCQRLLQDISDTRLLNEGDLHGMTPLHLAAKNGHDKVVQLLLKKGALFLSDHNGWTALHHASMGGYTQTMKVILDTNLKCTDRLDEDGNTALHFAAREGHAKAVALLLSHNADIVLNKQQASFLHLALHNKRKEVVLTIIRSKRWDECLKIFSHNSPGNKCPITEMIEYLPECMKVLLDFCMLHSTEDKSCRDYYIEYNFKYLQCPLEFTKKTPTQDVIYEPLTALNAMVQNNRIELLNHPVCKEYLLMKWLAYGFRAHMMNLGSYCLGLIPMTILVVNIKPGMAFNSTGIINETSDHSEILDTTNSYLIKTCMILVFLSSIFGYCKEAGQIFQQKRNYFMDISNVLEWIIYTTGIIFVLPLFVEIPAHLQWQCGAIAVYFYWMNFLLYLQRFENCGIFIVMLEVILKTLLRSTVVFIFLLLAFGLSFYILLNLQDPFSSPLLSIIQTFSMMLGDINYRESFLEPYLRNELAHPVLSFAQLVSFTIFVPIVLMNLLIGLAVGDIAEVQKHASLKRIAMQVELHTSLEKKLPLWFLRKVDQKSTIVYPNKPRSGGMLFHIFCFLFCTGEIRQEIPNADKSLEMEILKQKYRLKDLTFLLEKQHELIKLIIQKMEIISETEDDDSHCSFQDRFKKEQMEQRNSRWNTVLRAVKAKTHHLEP

[8] = target: human TRPA1 Cys621Ser, Cys641Ser and Cys665Ser triple mutant (Homo sapiens, UniProt O75762, C621S/C641S/C665S); assay: Currents of human TRPA1 triple cysteine mutant; conditions: HH, unpublished results
human TRPA1 Cys621Ser, Cys641Ser and Cys665Ser triple mutant, sequence (O75762 whole entry C621S/C641S/C665S): as the sequence (O75762 whole entry) above, with C621S, C641S, C665S counted along it

[9] = target: T2, murine TRPV1; assay: Two-electrode voltage clamp of Xenopus oocytes expressing murine TRPV1; conditions: 100 µM FFA with 100 µM 2APB
Procedure, shortened: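 Collagenase-defolliculated Xenopus oocytes (>1.5 mm) were injected with 5 ng cRNA and kept 2–5 days at 19°C in ND96. Two-electrode clamp used a nominally Ca²⁺-free bath (pH 7.4), holding −20 mV, a 20 ms step to −100 mV, then a 200 ms ramp to +100 mV each second, at 22°C.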

[10] = target: T1, human TRPA1 endogenously expressed in WI-38 fibroblasts; assay: Whole-cell recordings of WI-38 cells
Procedure, shortened: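 WI-38 cells grown in MEM with 10% heat-inactivated FBS and penicillin/streptomycin at 37°C, 5% CO₂. Cells were detached with 0.05% trypsin plus 0.53 mM EDTA in Ca²⁺/Mg²⁺-free HBSS for 5–10 min, held at 37°C, then settled on polyornithine-coated coverslips for 3–5 min before perfusion. Whole-cell voltage clamp was sampled at 5 kHz, with 100 ms ramps from −100 to +100 mV (holding −60 mV) applied every 0.5 s.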

[11] = high concentrations of FFA (30 to 300 µM)

T1 sequence (O75762 whole entry): as the sequence (O75762 whole entry) above

SMILES: O=C(O)c1ccccc1Nc1cccc(C(F)(F)F)c1 [FFA, flufenamic acid]
- agonist effect on Fluo4 fluorescence ([Ca2+]i) in WI-38 cells ([1]; 300 µM): increased the Fluo4 fluorescence
- nH (Hill coefficient) ([1]; WI-38 cells): 1.3 ± 0.2
- threshold of activation [2]: about 10 µM
- response to FFA and AITC together, % of that evoked by FFA alone ([2]; +100 mV): 300 ± 52%
- response to FFA and AITC together, % of that evoked by FFA alone ([2]; −100 mV): 350 ± 62%
- current stimulated by FFA and CA together, % of that evoked by FFA ([2]; +100 mV): 223 ± 25%
- current stimulated by FFA and CA together, % of that evoked by FFA ([2]; −100 mV): 234 ± 43%
- current with FFA at 14°C, % of that evoked by the same concentration at 22°C ([2]; +100 mV): 226 ± 86%
- current with FFA at 14°C, % of that evoked by the same concentration at 22°C ([2]; −100 mV): 315 ± 85%
- increase of FFA-activated current by raising bath Ca2+ to 10 mM ([2]; +100 mV): 240 ± 39%
- decrease of FFA-activated current amplitude in BAPTA-injected oocytes ([2]; +100 mV): ~ 44%
- decrease of FFA-activated current amplitude in BAPTA-injected oocytes ([2]; −100 mV): ~ 33%
- increase of FFA-activated current by raising bath Ca2+ to 10 mM ([2]; −100 mV): 309 ± 49%
- Hill co-efficient at +100 mV ([2]; +100 mV): 2.2 ± 0.2
- EC50 ([2]; EC50 for current activation at +100 mV, +100 mV): 78 ± 4 µM
- EC50 ([2]; EC50 for current activation at −100 mV, −100 mV): 147 ± 4 µM
- Hill co-efficient at −100 mV ([2]; −100 mV): 2.2 ± 0.1
- Fluo4 fluorescence change ([3]; 300 µM FFA): slow fluorescence increase
- increase in Fluo4 fluorescence upon application ([3]; FFA from 3.7 to 100 µM): no significant increase
- effect on [Ca2+]i increase elicited by the channel's agonist [3, 11]: inhibited
- increase in Fura2 ratio upon application ([4]; FFA from 3.7 to 100 µM): no significant increase
- effect on [Ca2+]i increase elicited by the channel's agonist [4, 11]: inhibited
- increase in Fluo4 fluorescence upon application ([5]; FFA from 3.7 to 100 µM): no significant increase
- effect on [Ca2+]i increase elicited by the channel's agonist [5, 11]: inhibited
- effect on Fluo4 fluorescence in HEK293 cells [6]: little effect
- EC50 [7]: 57 ± 5 µM
- nH (Hill coefficient) ([7]; HEK-A1 cells): 1.6 ± 0.1
- concentration-response curve in triple cysteine mutant [8]: right-shifted
- suppression of 2APB-activated current ([9]; +100 mV): 57%
- suppression of 2APB-activated current ([9]; −100 mV): 75%
- Hill co-efficient at +100 mV ([10]; +100 mV): 1.7 ± 0.2
- EC50 ([10]; EC50 for FFA-evoked whole-cell currents at +100 mV, +100 mV): 44 ± 11 µM
- EC50 ([10]; EC50 for FFA-evoked whole-cell currents at −100 mV, −100 mV): 55 ± 4 µM
- Hill co-efficient at −100 mV ([10]; −100 mV): 2.4 ± 0.1
